Reference: ChEMBL document CHEMBL1938251, “Synthesis and evaluation of potent and selective human V1a receptor antagonists as potential ligands for PET or SPECT imaging” (Bioorg Med Chem, 2012)
pKi: −log10 of the molar value.

Tests used:
Vasopressin V1b receptor = target: T1, Vasopressin V1b receptor (Homo sapiens, UniProt P47901); test: Binding affinity to human V1b receptor
T1 sequence (P47901 whole entry): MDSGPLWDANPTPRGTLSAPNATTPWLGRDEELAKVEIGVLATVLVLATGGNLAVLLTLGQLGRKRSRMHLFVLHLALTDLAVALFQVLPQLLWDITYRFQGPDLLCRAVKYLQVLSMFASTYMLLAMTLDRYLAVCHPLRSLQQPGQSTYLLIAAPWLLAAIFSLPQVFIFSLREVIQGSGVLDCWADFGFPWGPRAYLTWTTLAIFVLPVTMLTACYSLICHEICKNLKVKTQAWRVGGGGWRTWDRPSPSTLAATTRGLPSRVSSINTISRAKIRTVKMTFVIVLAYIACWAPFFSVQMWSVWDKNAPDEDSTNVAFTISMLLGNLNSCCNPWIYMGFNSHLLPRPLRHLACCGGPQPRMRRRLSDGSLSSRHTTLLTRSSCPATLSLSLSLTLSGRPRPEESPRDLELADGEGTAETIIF

Vasopressin V2 receptor = Vasopressin V2 receptor (Homo sapiens, UniProt P30518); test: Binding affinity to human vasopressin V2 receptor
Vasopressin V1a receptor = Vasopressin V1a receptor (Homo sapiens, UniProt P37288); test: Displacement of [3H]arginine-vasopressin from human Vasopressin V1a receptor after 30 mins by liquid scintillation counter
[1] = Permeability of the compound at 25 ug/ml after 18 hrs by PAMPA-BBB assay
[2] = Permeability of the compound at 5 mg/ml after 18 hrs by PAMPA-BBB assay; format: ADME; conditions: in the assay text read “25 ug/ml” for “5 mg/ml”
How it was run: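 PAMPA-BBB: DMSO stocks (5 mg/mL) diluted 200-fold into universal buffer pH 7.4, giving 25 μg/mL in the donor wells. The filter membrane was coated with porcine brain lipid in dodecane (20 mg/mL), with buffer pH 7.4 as acceptor. Plates stood undisturbed at room temperature for 18 h. Verapamil and theophylline served as high- and low-permeability standards. Pe was calculated by the Faller equation.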

Sequence of Vasopressin V2 receptor (P30518 whole entry): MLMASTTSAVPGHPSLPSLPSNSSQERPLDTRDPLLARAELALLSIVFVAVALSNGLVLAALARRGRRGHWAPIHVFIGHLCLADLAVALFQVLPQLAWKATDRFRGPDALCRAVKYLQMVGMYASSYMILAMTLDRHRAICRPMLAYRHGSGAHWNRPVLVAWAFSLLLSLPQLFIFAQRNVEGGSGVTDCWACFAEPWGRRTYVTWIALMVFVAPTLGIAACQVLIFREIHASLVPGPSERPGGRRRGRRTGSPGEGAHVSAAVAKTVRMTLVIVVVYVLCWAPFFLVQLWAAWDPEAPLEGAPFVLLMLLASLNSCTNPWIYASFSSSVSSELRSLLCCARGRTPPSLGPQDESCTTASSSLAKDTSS
Sequence of Vasopressin V1a receptor (P37288 whole entry): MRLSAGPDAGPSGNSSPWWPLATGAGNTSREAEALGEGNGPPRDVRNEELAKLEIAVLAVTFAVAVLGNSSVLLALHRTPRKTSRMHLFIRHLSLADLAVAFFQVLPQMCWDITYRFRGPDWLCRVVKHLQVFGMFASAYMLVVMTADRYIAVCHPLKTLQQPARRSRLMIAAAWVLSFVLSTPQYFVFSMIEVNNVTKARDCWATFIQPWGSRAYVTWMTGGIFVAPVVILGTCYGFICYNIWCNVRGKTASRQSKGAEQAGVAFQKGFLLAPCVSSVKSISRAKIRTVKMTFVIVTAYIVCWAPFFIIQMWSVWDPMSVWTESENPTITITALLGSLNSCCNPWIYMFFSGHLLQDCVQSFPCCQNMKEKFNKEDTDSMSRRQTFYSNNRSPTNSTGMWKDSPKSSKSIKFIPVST

Row | pKi (Vasopressin V1b receptor) | pKi (Vasopressin V2 receptor) | pKi (Vasopressin V1a receptor) | permeability [1] | permeability [2] | SMILES
1 | 5.94 | < 5.00 | 9.21 | 5.3 ×10⁻⁶ cm/s |  | C[C@@H](NC(=O)[C@@H](CC(=O)N1CCC(N2CCCCC2)CC1)N1C(=O)[C@@H](N2C(=O)OC[C@@H]2c2ccccc2)[C@H]1/C=C/c1cccc(F)c1)c1ccccc1
2 | 5.89 | < 5.00 | 9.20 | 4.5 ×10⁻⁶ cm/s |  | Cc1cccc(/C=C/[C@@H]2[C@H](N3C(=O)OC[C@@H]3c3ccccc3)C(=O)N2[C@H](CC(=O)N2CCC(N3CCCCC3)CC2)C(=O)N[C@H](C)c2ccccc2)c1
3 | < 6.00 | < 6.00 |  |  | 2.2 ×10⁻⁶ cm/s | C[C@@H](NC(=O)[C@@H](CC(=O)N1CCC(N2CCCCC2)CC1)N1C(=O)[C@@H](N2C(=O)OC[C@@H]2c2ccccc2)[C@H]1/C=C/c1cccc(I)c1)c1ccccc1
